# TNAP inh hiacc = human TNAP enzyme inhibitors, primary screen, biochemical, luminescent, high phosphate acceptor level, uHTS | 0.03% of 200,000 active | purified TNAP, CDP-star luminescence, 1 M DEA | inhibition, % at 20 µM;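 active = over 50% inhibition of tissue-nonspecific alkaline phosphatase at 20 µM in the single-dose screen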;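 also: plate controls were DMSO wells for no effect and EDTA-quenched wells as full inhibition for full effect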
# ABCG2 block = ABCG2 efflux pump inhibitors, primary screen, multiplex with ABCB1, IgMXP3 cells, flow cytometry. Broad substrate specificity ATP-binding cassette transporter ABCG2 (Homo sapiens), Q9UNQ0. JC-1 efflux. inhibition, % at 6.6 µM. 0.1% of 190,000 active;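 active = inhibition above 80%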;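 also: 0% = DMSO and 100% = nicardipine control wells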
#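 Test system: IgMXP3 (ABCG2) plus far-red-tagged CCRF-Adr (ABCB1) cells / Amount: 3 million cells/mL in well / Reagent: JC-1 transporter substrate / Timing: 10 min compound exposure, 25 °C / Signal: flow cytometry, 530 nm JC-1 signal / Read-out: percent efflux inhibition, scaled nicardipine 100% to DMSO 0% / Benchmarks: nicardipine as high control, DMSO as low control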
# TNAP act hiacc = TNAP activators at high phosphate acceptor level, primary screen, biochemical, luminescence, uHTS; 200,000 tested, under 10 active; activation factor at 20 µM; purified TNAP, CDP-star luminescence, 1 M DEA, 30 min; hits give high values; 0 = EDTA background, 1 = DMSO-only activity;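 active = activation factor at least 2 at 20 µM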
#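 Control set: EDTA negative control, DMSO positive control / Assay system: human TNAP / Quantity: TNAP 1/800 final / Evaluation: TNAP activation factor scaled between EDTA and DMSO control wells / Measured by: luminescent substrate turnover signal / Compound dosing: one dose, 20 µM / Times: 30 min enzyme reaction at room temperature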
# ABCB1 block = ABCB1 efflux pump inhibitors, primary screen, cell-based, multiplex, flow cytometry, ABCG2 counter-screen; CCRF-Adr cells, JC-1 efflux; 0.067% of 190,000 active; inhibition, % at 6.6 µM; in the data active = inhibition above about 40%;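 also: 0% = vehicle and 100% = reference inhibitor; higher value means more JC-1 retained so stronger ABCB1 efflux block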
# PKD1 kinase inh = inhibitors of human PKD1 kinase, biochemical, fluorescence polarization | Serine/threonine-protein kinase D1 (Homo sapiens), Q15139 | PKD1 kinase fluorescence polarization assay | inhibition, % (test concentration not listed) | 0.056% of 200,000 active | AID 797, 2007; in the data active = inhibition above about 50%
# TNAP inh noacc = human TNAP enzyme inhibitors, primary screen, biochemical, luminescent, no phosphate acceptor, uHTS; 0.26% of 200,000 active; AID 1012, 2008; purified TNAP, CDP-star luminescence, 30 min; Alkaline phosphatase, tissue-nonspecific isozyme (Homo sapiens), P05186; inhibition, % at 20 µM;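 active = tissue-nonspecific alkaline phosphatase inhibition above about 50% at 20 µM in the single-dose screen, limit read from the data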;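 also: 0% = DMSO negative control and 100% = EDTA positive control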
# ABCB1 confirm = ABCB1 efflux pump inhibitors, confirmation, cell-based, single point, ABCG2 counter-screen; shares compounds with ABCG2 block; CCRF-Adr cells, JC-1 efflux, flow cytometry; inhibition, % at 6.6 µM; 7% of 270 active;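 active = inhibition of pump activity above 50%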;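 also: 0% = DMSO and 100% = nicardipine full pump inhibition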
# ABCG2 confirm = ABCG2 efflux pump inhibitors, confirmation, single point, IgMXP3 cells, ABCB1 counter-screen paired. shares compounds with ABCG2 block. JC-1 efflux, flow cytometry. inhibition, % at 6.6 µM. 6% of 270 active. AID 1453, 2008;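 active = inhibition above 50%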;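 also: 0% = DMSO wells and 100% = nicardipine pump inhibitor wells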
# IgMXP3 autofluor = compound autofluorescence in ABCG2-expressing IgMXP3 cells, confirmation, artefact control for ABC transporter inhibitor project, cell-based, 488/530 nm, flow cytometry; shares compounds with ABCG2 block; compound autofluorescence 488/530 nm; hits give high values; fluorescence at 6.6 µM; 30% of 270 active; AID 1480, 2009;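 active = fluorescence in ABCG2-expressing cells above the plate's control-well mean plus 3 SD, cut at about 15 in these data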;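 also: median cell fluorescence with compound minus that of DMSO-treated control cells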
# CCRF-Adr fluor = compound autofluorescence in ABCB1-expressing CCRF-Adr cells, confirmation, artefact control for ABC transporter inhibitor project, cell-based, 488/530 nm, flow cytometry | 30% of 270 active | AID 1483, 2009 | compound autofluorescence 488/530 nm; hits give high values | shares compounds with ABCG2 block | fluorescence at 6.6 µM;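 active = fluorescence beyond the plate control mean plus 3 SD, with a fluorescence-to-maximum score over 2, cut at about 25 in these data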
# Starred values were filed as active, the others as inactive; . = no result shown; + = active, no number. An excerpt weighted towards active compounds, which were near 0.48% of everything screened.
SMILES,TNAP inh hiacc,ABCG2 block,TNAP act hiacc,ABCB1 block,PKD1 kinase inh,TNAP inh noacc,ABCB1 confirm,ABCG2 confirm,IgMXP3 autofluor,CCRF-Adr fluor
CC1CC(C)(C)NC(=S)N1CCCC(=O)NCCc1ccc(Cl)cc1 (configuration not stated),-3,1,1,1,-9,2,.,.,.,.
CCC(=O)Nc1nc(-c2ccccc2)ns1,-3,1,1,0,1,-13,.,.,.,.
COc1ccccc1Nc1nc2nonc2nc1N1CCCCC1C (configuration not stated),0,87*,1,12,-4,-8,19,29,30*,-0.79
O=c1/c(=C/c2ccc(O)c([N+](=O)[O-])c2)sc2nc3ccccc3n12,8,1,0.9,0,5,10,.,.,.,.
Nc1c(C(=O)C2CC2)sc2nc(-c3cccs3)cc(C(F)(F)F)c12,-8,35,1.1,42*,-11,-11,-87,-7,92*,271*
Cc1cc(C)nc(-n2nc(C)c3c(C(F)(F)F)cc(=O)[nH]c32)n1,0,72,1,3,-6,1,0,32,3.6,7.2
CC(=O)c1ccc(N=c2scc(C)n2C(C)C)cc1,-5,20,1.1,1,0,-16,.,.,.,.
Cc1sc2ncnc(NCC3COc4ccccc4O3)c2c1C (configuration not stated),1,82*,1,0,10,-17,1,28,-2.1,-3
COc1cc(OC)cc(C(=O)N[C@H](C(=O)Nc2nc(-c3cc(OC)ccc3OC)cs2)C(C)C)c1,-7,47,1.1,5,-8,-13,6,35,-1.8,-3.8
O=C(NNC(=O)c1ccccc1O)c1ccc(Cl)cc1,-1,4,1,1,-12,-56,.,.,.,.
